ChEMBL document CHEMBL4715912, “Discovery of a novel series of indolinylpyrimidine-based GPR119 agonists: Elimination of ether-a-go-go-related gene liability using a hydrogen bond acceptor-focused approach” (Bioorg Med Chem, 2021)

How the values were obtained:
[1] = Intrinsic clearance in rat liver microsomes at 1 uM measured after 15 to 30 mins in presence of NADPH generating system by LC/MS/MS analysis; format: ADME, Microsome; details: time 15-30 min, read-out: CLH
Procedure, shortened: (§1)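 Human or rat liver microsomes at 0.2 mg/mL protein in 50 mM potassium phosphate pH 7.4 with 1 µM compound; reaction started with NADPH-generating system (5 mM MgCl2, 5 mM glucose-6-phosphate, 0.5 mM β-NADP+, 1.5 units/mL G6PDH). Stopped with acetonitrile at 15 and 30 min, parent by LC/MS/MS; rate from concentration–time slope, expressed as µL/min/mg.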

[2] = biological target: T1, Glucose-dependent insulinotropic receptor (Homo sapiens, UniProt Q8TDV5); test: Agonist activity at human GPR119 expressed in CHO cells co-expressing cyclic AMP response element incubated for 2 hrs by steady-glo luciferase assay; format: cell-based
T1 sequence (Q8TDV5 whole entry): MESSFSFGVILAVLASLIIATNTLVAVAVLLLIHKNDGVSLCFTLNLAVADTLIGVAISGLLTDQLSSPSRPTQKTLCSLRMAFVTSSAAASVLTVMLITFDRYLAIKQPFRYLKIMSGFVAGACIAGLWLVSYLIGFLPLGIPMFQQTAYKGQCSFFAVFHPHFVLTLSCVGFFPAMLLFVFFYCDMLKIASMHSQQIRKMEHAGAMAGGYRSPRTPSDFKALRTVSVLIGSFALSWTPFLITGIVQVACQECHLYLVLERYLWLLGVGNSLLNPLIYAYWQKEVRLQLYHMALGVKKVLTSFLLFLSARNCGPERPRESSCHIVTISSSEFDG
Procedure, shortened: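 CHO cells stably expressing human GPR119, seeded at 10,000 cells/well in MEM α with 500 µg/mL Geneticin overnight, then exposed to graded compound concentrations in MEM α/20 mmol/L HEPES/0.1% BSA for 2 h. cAMP-driven luciferase read with Steady-Glo. Response normalized between vehicle and a 10 µM reference agonist; EC50 as mean of n = 2.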

[3] = Partition coefficient, logD between 1-octanol and pH 7.4 aqueous buffer by chromatographic analysis; format: physicochemical; details: 1-octanol/pH 7.4 aqueous buffer
Procedure, shortened: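 LogD at pH 7.4, octanol/aqueous buffer partition, estimated by a chromatographic method adapted from a published procedure.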

hERG (KCNH2) [4] = biological target: T2, hERG (KCNH2) (Homo sapiens, UniProt Q12809); test: (§2) Inhibition of human ERG expressed in CHO cells at 10 uM incubated for 5 mins by patch-clamp assay relative to control; format: cell-based; details: CHO cells expressing human ERG
Procedure, shortened: (§3)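 hERG-expressing CHO cells grown at 32 °C, recorded by population patch clamp after amphotericin B perforation; PBS with Ca/Mg outside, KCl/EGTA/HEPES pH 7.3 inside. Holding −80 mV, step to 40 mV 2 s, then −50 mV 2 s; peak tail current before and after 5 min compound exposure. Percent inhibition = 100 − post/pre × 100; mean ± SD, n = 4.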

[5] = Intrinsic clearance in human liver microsomes at 1 uM measured after 15 to 30 mins in presence of NADPH generating system by LC/MS/MS analysis; format: ADME, Microsome; details: time 15-30 min, read-out: CLH; procedure, shortened: as §1
[6] = biological target: Voltage-gated inwardly rectifying potassium channel KCNH2 (Homo sapiens, UniProt Q12809); test: as §2; format: cell-based; details: cho, 5 min, 10 µM; procedure, shortened: as §3
hERG (KCNH2) [7] = biological target: T2, hERG (KCNH2); test: Inhibition of human ERG expressed in CHO cells at 30 uM incubated for 5 mins by patch-clamp assay relative to control; format: cell-based; details: CHO cells expressing human ERG; procedure, shortened: as §3
[8] = Total clearance in rat at 0.1 mg/kg, iv by LC/MS/MS analysis; format: ADME, organism-based; details: in vivo
Procedure, shortened: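 Cassette intravenous dosing at 0.1 mg/kg to non-fasted animals. Plasma taken from blood samples, deproteinized and centrifuged, and compound levels in supernatant quantified by LC/MS/MS.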

Sequence of Voltage-gated inwardly rectifying potassium channel KCNH2 (Q12809 whole entry): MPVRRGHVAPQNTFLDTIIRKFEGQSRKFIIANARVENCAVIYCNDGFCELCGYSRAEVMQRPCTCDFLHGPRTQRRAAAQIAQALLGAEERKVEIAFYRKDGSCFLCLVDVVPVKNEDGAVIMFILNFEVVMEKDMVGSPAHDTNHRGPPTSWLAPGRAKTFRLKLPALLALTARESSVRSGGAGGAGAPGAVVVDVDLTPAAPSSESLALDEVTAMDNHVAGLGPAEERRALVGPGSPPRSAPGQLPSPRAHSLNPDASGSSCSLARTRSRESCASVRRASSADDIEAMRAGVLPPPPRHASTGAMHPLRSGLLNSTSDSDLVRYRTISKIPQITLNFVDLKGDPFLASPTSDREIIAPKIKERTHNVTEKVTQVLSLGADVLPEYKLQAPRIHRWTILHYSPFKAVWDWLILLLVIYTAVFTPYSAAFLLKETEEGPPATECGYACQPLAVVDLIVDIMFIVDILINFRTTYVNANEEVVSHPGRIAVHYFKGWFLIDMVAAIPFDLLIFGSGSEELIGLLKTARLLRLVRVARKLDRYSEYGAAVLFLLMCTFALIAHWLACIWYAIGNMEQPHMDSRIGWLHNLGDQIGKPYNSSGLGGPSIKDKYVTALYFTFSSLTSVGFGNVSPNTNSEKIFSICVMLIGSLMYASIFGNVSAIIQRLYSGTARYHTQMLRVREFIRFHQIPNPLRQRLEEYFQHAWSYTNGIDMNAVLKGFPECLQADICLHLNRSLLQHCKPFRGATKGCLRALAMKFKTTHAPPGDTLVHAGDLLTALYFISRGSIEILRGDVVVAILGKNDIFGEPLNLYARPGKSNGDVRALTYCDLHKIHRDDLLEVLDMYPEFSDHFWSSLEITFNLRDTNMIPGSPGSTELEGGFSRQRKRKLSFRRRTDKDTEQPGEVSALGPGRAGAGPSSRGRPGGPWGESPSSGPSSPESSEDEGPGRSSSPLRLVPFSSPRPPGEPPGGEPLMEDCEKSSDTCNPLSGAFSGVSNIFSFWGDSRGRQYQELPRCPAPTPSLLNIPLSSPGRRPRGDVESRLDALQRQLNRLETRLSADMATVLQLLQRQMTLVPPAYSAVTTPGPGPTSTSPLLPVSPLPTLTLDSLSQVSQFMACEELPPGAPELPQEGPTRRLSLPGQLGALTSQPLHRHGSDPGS
T2 sequence (Q12809 whole entry): as above

SMILES | microsomal CLint at 1 µM [1] [µL/min/mg] | EC50 [2] [nM] | logD [3] | inhibition at 5 min, 10 µM (hERG (KCNH2) [4]) [%] | microsomal CLint at 1 µM [5] [µL/min/mg] | inhibition (INH) [6] [%] | inhibition at 5 min, 30 µM (hERG (KCNH2) [7]) [%] | clearance [8] [mL/min/kg]
CC(C)c1noc(N2CCC(Oc3cc(N4CCc5cc(N6CCCC6=O)ccc54)ncn3)CC2)n1 | 138 | 33 | 3.7 | 20 | – | – | – | –
CC(C)c1noc(N2CCC(Oc3cc(N4CCc5cc(N6CCC(O)CC6=O)ccc54)ncn3)CC2)n1 (racemic) | 13 | 89 | 2.8 | 18 | 4 | – | – | –
CC(C)SC(=O)N1CCC(Oc2cc(N3CCc4cc([S+]([O-])CCO)ccc43)ncn2)CC1 (stereo in doubt; form 1) | – | 57 | – | – | – | 44 | – | –
CC(C)c1noc(N2CCC(Oc3cc(N4CCc5cc(N6CCCS6(=O)=O)ccc54)ncn3)CC2)n1 | 1 | 9.7 | 3.2 | 19 | 18 | – | – | –
CC(=O)N(C)c1ccc2c(c1)CCN2c1cc(OC2CCN(c3nc(C(C)C)no3)CC2)ncn1 | 17 | 75 | 3.7 | 66 | 173 | – | 108 | –
CC(C)SC(=O)N1CCC(Oc2cc(N3CCc4cc(S(C)(=O)=O)ccc43)ncn2)CC1 | – | 3.2 | 3.6 | 89 | – | – | – | –
CC(C)c1noc(N2CCC(Oc3cc(N4CCc5cc(N6CCCNS6(=O)=O)ccc54)ncn3)CC2)n1 | 21 | 24 | 3.2 | 20 | 79 | – | – | –
CC(C)c1noc(N2CCC(Oc3cc(N4CCc5cc(N6CCCC(O)C6=O)ccc54)ncn3)CC2)n1 (racemic) | 4 | 17 | 3.3 | 20 | – | – | – | –
CC(C)c1noc(N2CCC(Oc3cc(N4CCc5cc(C6CCCCC6=O)ccc54)ncn3)CC2)n1 (racemic) | 141 | 48 | 4.7 | 13 | 78 | – | – | –
CC(C)SC(=O)N1CCC(Oc2cc(N3CCc4cc([S+]([O-])CCO)ccc43)ncn2)CC1 (racemic) | – | 14 | – | – | – | 95 | – | –
CC(C)c1noc(N2CCC(Oc3cc(N4CCc5cc(S(C)(=O)=O)ccc54)ncn3)CC2)n1 | – | – | – | 106 | 69 | – | – | 3.83
CCc1cnc(N2CCC(C(C)COC(=O)N3CCc4cc(S(C)(=O)=O)cc(F)c43)CC2)nc1 (centres undefined) | 365 | – | – | 75 | 329 | – | – | 47.7
CC(C)SC(=O)N1CCC(Oc2cc(N3CCc4cc([S+]([O-])CCO)ccc43)ncn2)CC1 (stereo in doubt; form 2) | – | 9.7 | 3.3 | – | – | 101 | – | –
CC(C)c1noc(N2CCC(Oc3cc(N4CCc5cc(S(=O)(=O)CCO)ccc54)ncn3)CC2)n1 | – | 41 | 2.7 | 102 | – | – | – | –
CC(C)c1noc(N2CCC(Oc3cc(N4CCc5cc(N6CCNCC6=O)ccc54)ncn3)CC2)n1 | 98 | 36 | 2.7 | 15 | – | – | – | –
CC(C)OC(=O)N1CCC(Oc2cc(N3CCc4cc(S(C)(=O)=O)ccc43)ncn2)CC1 | – | – | – | 84 | – | – | – | –
CC(C)c1noc(N2CCC(Oc3cc(N4CCc5cc(N6CC(O)CCC6=O)ccc54)ncn3)CC2)n1 (racemic) | 7 | 90 | 2.6 | 18 | 1 | – | – | –
CC(C)c1noc(N2CCC(Oc3cc(N4CCc5cc(N6CCOCC6=O)ccc54)ncn3)CC2)n1 | 46 | 15 | 3.1 | 54 | 27 | – | – | –
CC(C)SC(=O)N1CCC(Oc2cc(N3CCc4ccccc43)ncn2)CC1 | – | > 10000 | 5.3 | 14 | – | – | 16 | –
CC(C)c1noc(N2CCC(Oc3cc(N4CCc5cc(N6CCCCC6=O)ccc54)ncn3)CC2)n1 | 13 | 17 | 3.8 | 31 | – | – | – | –
CC(C)c1noc(N2CCC(Oc3cc(N4CCc5cc(N6CCC[C@@H](O)C6=O)ccc54)ncn3)CC2)n1 | – | 25 | 3.3 | 23 | – | – | – | 6.25
CC(C)c1noc(N2CCC(Oc3cc(N4CCc5cc([S+]([O-])CCO)ccc54)ncn3)CC2)n1 (racemic) | – | 48 | 2.7 | 107 | – | – | – | –
